Measured values taken from ChEMBL document CHEMBL1130202, “Biologically active heteroarotinoids exhibiting anticancer activity and decreased toxicity” (J Med Chem, 1997).
Active and inactive are the calls of the source. The rule behind the calls is not given here.

Columns and labels:
[1] = Mortality rate in mice in high dose; format: ADME; conditions: mouse, in vivo
Outline: (§1)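 Male B6D2F1 mice given compound daily by gavage in corn oil at the stated dose levels, with corn oil vehicle controls. Deaths counted as animals found dead or sacrificed moribund, with day(s) of death recorded. Heteroarotinoid groups ran to day 65 and low-dose reference groups to day 25.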

[2] = species on record: Mus musculus; assay: Calculated 30-day maximally tolerated dose based on 10% weight loss in mice at high dose; format: functional
[3] = species on record: Mus musculus; assay: Effect of compound on right testicle to body weight ratios in mice at low dose on day 65; format: functional
Outline: (§2)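 Male B6D2F1 mice dosed daily by gavage with compound in corn oil; vehicle 1 (corn oil) controls run to termination on day 65. Low, mid 1, mid 2 and high dose groups, with dosage increases partway through the study. Organ-to-body weight ratios (×1000) taken at necropsy on day 65, reported as mean ± SD for 4 to 8 animals and as % difference from vehicle.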

[4] = species on record: Mus musculus; assay: Total dose of 10% weight loss in mice at mid dose 2; format: functional
[5] = species on record: Mus musculus; assay: Calculated 30-day maximally tolerated dose based on 10% weight loss in mice at mid dose 2; format: functional
[6] = species on record: Mus musculus; assay: Calculated 30-day maximally tolerated dose based on 10% weight loss in mice at mid dose 1; format: functional
[7] = Mortality rate in mice in low dose; format: ADME; conditions: mouse, in vivo; outline: as §1
[8] = species on record: Mus musculus; assay: Effect of compound on adrenal to body weight ratios in mice at mid dose 1 on day 65; format: functional; outline: as §2
[9] = species on record: Mus musculus; assay: Average number of fractures per mouse at low dose
[10] = species on record: Mus musculus; assay: Approximate day to 10% weight loss in mice at high dose; format: functional
Outline: (§3)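 Male B6D2F1 mice dosed daily by gavage in corn oil; body weights followed to termination (day 65, or day 25 for TTNPB 0.01/0.05 mg/kg/day groups) and compared with the matching vehicle group. Value is approximate day of onset of 10% body weight reduction versus vehicle.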

[11] = species on record: Mus musculus; assay: Effect of compound on serum triglycerides levels in mice at mid dose 1 on day 29; format: functional
Outline: (§4)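 Male B6D2F1 mice were gavaged daily with compound in corn oil at low, mid 1, mid 2 or high dose. Serum triglycerides and circulating white blood cells were measured on the stated day (8, 29, 36, 65). Values are group mean ± SD expressed as % relative to corn-oil vehicle, with significance at p ≤ 0.05.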

[12] = species on record: Mus musculus; assay: Effect of compound on right testicle to body weight ratios in mice at mid dose 2 on day 65; format: functional; outline: as §2
[13] = species on record: Mus musculus; assay: Total dose of 10% weight loss in mice at high dose; format: functional
[14] = species on record: Mus musculus; assay: Effect of compound on serum Alkaline phosphatase levels in mice at mid dose 2 on day 36; format: functional
Outline: (§5)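 Male B6D2F1 mice dosed daily by oral gavage in corn oil at low, mid 1, mid 2 or high dose. Blood sampled on set days (8, 29, 36, 65) for clinical chemistry, serum alkaline phosphatase and triglycerides. Group mean ± SD reported as % relative to vehicle 1; significance p < 0.05 versus corn oil vehicle.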

[15] = species on record: Mus musculus; assay: Effect of compound on thymus to body weight ratios in mice at mid dose 1 on day 65; format: functional
Outline: (§6)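 Male B6D2F1 mice were dosed daily by gavage in corn oil, with TTNPB given at 0.1–0.8 or 0.01/0.05 mg/kg/day. Thymus-to-body weight ratio (×1000) was taken at necropsy on day 65 against vehicle 1, or on day 25 for the 0.01/0.05 groups against vehicle 2. Mean ± SD of 4–8 animals, reported as % difference from vehicle.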

[16] = species on record: Mus musculus; assay: Effect of compound on Spleen to body weight ratios in mice at mid dose 1 on day 65; format: functional; outline: as §2
[17] = species on record: Mus musculus; assay: Calculated 30-day maximally tolerated dose based on 10% weight loss in mice at low dose; format: functional
[18] = species on record: Mus musculus; assay: Approximate day to 10% weight loss in mice at low dose; format: functional; outline: as §3
[19] = species on record: Mus musculus; assay: Effect of compound on adrenal to body weight ratios in mice at low dose on day 65; format: functional; outline: as §2
[20] = species on record: Mus musculus; assay: Effect of compound on white blood cells levels in mice at mid dose 2 on day 65; format: functional; outline: as §4
[21] = species on record: Mus musculus; assay: Effect of compound on serum Alkaline phosphatase levels in mice at high dose on day 36; format: functional; outline: as §5
[22] = species on record: Mus musculus; assay: Effect of compound on right testicle to body weight ratios in mice at mid dose 1 on day 65; format: functional; outline: as §2
[23] = system: CC-B; assay: Relative transcriptional activation activity relative to t-RA; format: functional, Homo sapiens
Outline: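 CC-B reporter cells (CC-1 cervical line carrying a CAT gene under a RARE with a tk promoter) were seeded at 4×10^5 cells/well in MEM with nonessential amino acids, pyruvate and 10% FBS, the serum lots having negligible t-RA by HPLC. Triplicate cultures were screened at 10^-6 M with 0.1% DMSO final. After 48 h, CAT activity ([3H]acetyl-CoA) per mg protein was taken as treated/control and expressed relative to t-RA. Average of three experiments.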

[24] = Mortality rate in mice in mid dose 2; format: ADME; conditions: mouse, in vivo; outline: as §1
[25] = species on record: Mus musculus; assay: Approximate day to 10% weight loss in mice at mid dose 2; format: functional; outline: as §3
[26] = species on record: Mus musculus; assay: Effect of compound on serum Alkaline phosphatase levels in mice at mid dose 2 on day 65; format: functional; outline: as §5
[27] = species on record: Mus musculus; assay: Effect of compound on serum Alkaline phosphatase levels in mice at low dose on day 65; format: functional; outline: as §5
[28] = species on record: Mus musculus; assay: Average number of fractures per mouse at high dose
[29] = species on record: Mus musculus; assay: Average number of fractures per mouse at mid dose 2
[30] = species on record: Mus musculus; assay: Effect of compound on thymus to body weight ratios in mice at low dose on day 65; format: functional; outline: as §6
[31] = species on record: Mus musculus; assay: Effect of compound on serum triglycerides levels in mice at high dose on day 29; format: functional; outline: as §5
[32] = species on record: Mus musculus; assay: Effect of compound on adrenal to body weight ratios in mice at mid dose 2 on day 65; format: functional; outline: as §2
[33] = species on record: Mus musculus; assay: Total dose of 10% weight loss in mice at low dose; format: functional
[34] = species on record: Mus musculus; assay: Total dose of 10% weight loss in mice at mid dose 1; format: functional
[35] = species on record: Mus musculus; assay: Approximate day to 10% weight loss in mice at mid dose 1; format: functional; outline: as §3
[36] = species on record: Mus musculus; assay: Effect of compound on Spleen to body weight ratios in mice at mid dose 2 on day 65; format: functional; outline: as §2
[37] = species on record: Mus musculus; assay: Effect of compound on thymus to body weight ratios in mice at mid dose 2 on day 65; format: functional; outline: as §6
[38] = species on record: Mus musculus; assay: Fracture incidence in mouse at low dose; 0/8
[39] = species on record: Mus musculus; assay: Effect of compound on serum triglycerides levels in mice at low dose on day 29; format: functional; outline: as §5
[40] = species on record: Mus musculus; assay: Skin scaling in mice at mid dose 2 with Hypervitaminosis; 0/16; format: functional, organism-based
Outline: (§7)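 Male B6D2F1 mice were dosed daily by gavage in corn oil and observed for skin scaling of the ears, mouth, nose, eyelids, feet, tail or ventral body. Results are given as affected animals over animals in the group, with the day of first observation.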

[41] = species on record: Mus musculus; assay: Skin scaling in mice at low dose with Hypervitaminosis; 0/16; format: functional, organism-based; outline: as §7
[42] = species on record: Mus musculus; assay: Effect of compound on adrenal to body weight ratios in mice at high dose on day 65; format: functional; outline: as §2
[43] = species on record: Mus musculus; assay: Enlarged spleen in Gross pathological observations in mice with hypervitaminosis A at low dose with gross observations/total number of mice in group; 0/16; format: functional, organism-based
[44] = species on record: Mus musculus; assay: Effect of compound on serum triglycerides levels in mice at mid dose 2 on day 29; format: functional; outline: as §4

Q: Which Mortality [1] does the source give for `C/C(=C\c1ccc(C(=O)O)cc1)c1ccc2c(c1)C(C)(C)CCO2` here?
A: 8 day of death

Q: And the Max tolerated dose [2]?
A: 9.4 mg/kg

Q: And the Activity [3]?
A: 1.9

Q: And the Dose [4]?
A: 220.6 mg/kg

Q: What about the Max tolerated dose [5] of the same molecule?
A: 7.4 mg/kg

Q: What about the Max tolerated dose [6] of the same molecule?
A: 6.3 mg/kg

Q: And the Mortality [7]?
A: 0 day of death

Q: What about the Activity [8] of the same molecule?
A: 0.4

Q: What about the Activity [9] of the same molecule?
A: 0.4

Q: What about the Activity [10] of the same molecule?
A: 36

Q: And the Activity [11]?
A: 175.9

Q: What about the Activity [12] of the same molecule?
A: 1.9

Q: And the Dose [13]?
A: 280.8 mg/kg

Q: What about the Activity [14] of the same molecule?
A: 93.3

Q: What about the Activity [15] of the same molecule?
A: 1.3

Q: What about the Activity [16] of the same molecule?
A: 5

Q: And the Max tolerated dose [17]?
A: >4.9 mg/kg

Q: What about the Activity [18] of the same molecule?
A: >65

Q: What about the Activity [19] of the same molecule?
A: 0.3

Q: What about the Activity [20] of the same molecule?
A: 6.55

Q: And the Activity [21]?
A: 86.3

Q: What about the Activity [22] of the same molecule?
A: 2

Q: What about the Relative activity [23] of the same molecule?
A: 31

Q: What about the Mortality [24] of the same molecule?
A: 4 day of death

Q: And the Activity [25]?
A: 41

Q: And the Activity [26]?
A: 134.8

Q: What about the Activity [27] of the same molecule?
A: 115

Q: And the Activity [28]?
A: 1.3

Q: What about the Activity [29] of the same molecule?
A: 3.4

Q: What about the Activity [30] of the same molecule?
A: 1.5

Q: What about the Activity [31] of the same molecule?
A: 192

Q: What about the Activity [32] of the same molecule?
A: 0.3

Q: What about the Dose [33] of the same molecule?
A: 147.1 mg/kg

Q: What about the Dose [34] of the same molecule?
A: 190.2 mg/kg

Q: And the Activity [35]?
A: 51

Q: What about the Activity [36] of the same molecule?
A: 7.1

Q: What about the Activity [37] of the same molecule?
A: 0.9

Q: With `CC(/C=C/C=C(\C)c1ccc2c(c1)C(C)(C)CCS2)=C\C(=O)O` as the molecule, how does the Mortality [1] read?
A: 0 day of death

Q: And the Activity [38]?
A: inactive

Q: And the Max tolerated dose [2]?
A: 33.9 mg/kg

Q: And the Activity [3]?
A: 2.6

Q: And the Activity [39]?
A: 176.4

Q: And the Dose [4]?
A: >828.4 mg/kg

Q: And the Max tolerated dose [5]?
A: >27.6 mg/kg

Q: And the Max tolerated dose [6]?
A: >13.8 mg/kg

Q: And the Mortality [7]?
A: 0 day of death

Q: What about the Activity [8] of the same molecule?
A: 0.3

Q: What about the Activity [9] of the same molecule?
A: 0

Q: And the Activity [10]?
A: 54

Q: What about the Activity [11] of the same molecule?
A: 174.1

Q: And the Activity [12]?
A: 2.8

Q: What about the Dose [13] of the same molecule?
A: 1016.8 mg/kg

Q: And the Activity [40]?
A: inactive

Q: What about the Activity [14] of the same molecule?
A: 75.6

Q: And the Activity [41]?
A: inactive

Q: And the Activity [15]?
A: 1.5

Q: What about the Activity [16] of the same molecule?
A: 2

Q: And the Max tolerated dose [17]?
A: >6.9 mg/kg

Q: And the Activity [18]?
A: >65

Q: What about the Activity [19] of the same molecule?
A: 0.3

Q: What about the Activity [21] of the same molecule?
A: 84.6

Q: And the Activity [22]?
A: 3.1

Q: And the Relative activity [23]?
A: 52

Q: And the Mortality [24]?
A: 0 day of death

Q: What about the Activity [25] of the same molecule?
A: >65

Q: What about the Activity [26] of the same molecule?
A: 137

Q: And the Activity [27]?
A: 127.5

Q: What about the Activity [28] of the same molecule?
A: 0.3

Q: And the Activity [29]?
A: 0

Q: And the Activity [30]?
A: 1.7

Q: What about the Activity [31] of the same molecule?
A: 164.2

Q: And the Activity [32]?
A: 0.3

Q: And the Activity [42]?
A: 2.6

Q: And the Dose [33]?
A: >207.1 mg/kg

Q: What about the Dose [34] of the same molecule?
A: >414.2 mg/kg

Q: And the Activity [43]?
A: inactive

Q: What about the Activity [35] of the same molecule?
A: >65

Q: And the Activity [36]?
A: 2.2

Q: What about the Activity [44] of the same molecule?
A: 153.4

Q: And the Activity [37]?
A: 1.6
